The source of these data is ChEMBL document CHEMBL2040753, “Development of potent and selective inhibitors of aldo-keto reductase 1C3 (type 5 17β-hydroxysteroid dehydrogenase) based on N-phenyl-aminobenzoates and their structure-activity relationships” (J Med Chem, 2012).

Assay [1] addresses T1, Aldo-keto reductase family 1 member C3 (Homo sapiens, UniProt P42330).
T1 sequence (P42330 whole entry): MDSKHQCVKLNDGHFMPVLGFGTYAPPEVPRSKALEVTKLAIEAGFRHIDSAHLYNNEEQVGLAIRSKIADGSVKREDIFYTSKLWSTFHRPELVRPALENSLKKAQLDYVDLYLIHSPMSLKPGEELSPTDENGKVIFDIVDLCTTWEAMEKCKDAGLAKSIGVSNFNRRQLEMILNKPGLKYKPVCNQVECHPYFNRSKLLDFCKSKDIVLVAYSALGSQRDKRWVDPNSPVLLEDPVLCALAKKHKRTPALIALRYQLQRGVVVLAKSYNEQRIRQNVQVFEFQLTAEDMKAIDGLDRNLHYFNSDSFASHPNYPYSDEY
The assay can be described thus: Inhibition of recombinant AKR1C3 assessed as NADP+ dependent oxidation of S-tetralol by fluorescence assay.

Assay [2] addresses T2, Aldo-keto reductase family 1 member C2 (Homo sapiens, UniProt P52895).
T2 sequence (P52895 whole entry): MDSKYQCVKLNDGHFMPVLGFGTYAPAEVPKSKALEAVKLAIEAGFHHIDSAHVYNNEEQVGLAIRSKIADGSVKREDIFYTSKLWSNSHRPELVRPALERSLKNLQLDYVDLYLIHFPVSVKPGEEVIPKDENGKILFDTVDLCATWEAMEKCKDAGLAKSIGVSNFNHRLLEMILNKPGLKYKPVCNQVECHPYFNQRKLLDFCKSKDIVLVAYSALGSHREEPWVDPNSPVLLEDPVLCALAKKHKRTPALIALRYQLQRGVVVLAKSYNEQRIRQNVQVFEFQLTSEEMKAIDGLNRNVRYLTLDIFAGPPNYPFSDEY
Put plainly: Inhibition of recombinant AKR1C2 assessed as NADP+ dependent oxidation of S-tetralol by fluorescence assay. The method in brief: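 Homogeneous recombinant enzyme; continuous oxidation of S-tetralol (at each isoform's KM) with 200 μM NADP+ in 100 mM phosphate pH 7.0, 4% DMSO, 37 °C. Initial velocities compared with solvent control; quadruplicate points over a range of inhibitor concentrations; IC50 from curve fit.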

The term IC50 denotes the concentration that inhibits the measured activity by half. `COc1cccc(Nc2ccc(C(C)=O)cc2C(=O)O)c1`: the IC50 in assay [1] came to 2.26 µM; in assay [2], 3.58 µM.
With `COc1ccc(C(=O)O)c(Nc2cccc([N+](=O)[O-])c2)c1`, the values for the IC50 in assay [1] and in assay [2] were 0.08 µM and 0.19 µM, respectively.
In the same order, the values of `COc1ccc(C(=O)O)c(Nc2ccc(Cl)cc2)c1` are 0.22 µM and 0.29 µM.
In the case of `Cc1ccc(Nc2ccccc2C(=O)O)cc1`, the IC50 in assay [1] came out at 0.36 µM; in assay [2], 1.46 µM.
The matching figures for `Cc1ccc(Nc2ccc(C(=O)O)cc2)cc1`: 1.89 µM and 48.2 µM.
Consider `CC(=O)c1ccc(Nc2cccc([N+](=O)[O-])c2)c(C(=O)O)c1`, for which the IC50 in assay [1] was 0.98 µM; in assay [2] it was 3.17 µM.
The matching figures for `O=C(O)c1ccc(Nc2cccc([N+](=O)[O-])c2)cc1`: 4.21 µM and greater than 100 µM.
The matching figures for `O=C(O)c1cccc(Nc2cccc([N+](=O)[O-])c2)c1`: 0.29 µM and 19.3 µM.
For `CC(=O)c1ccc(Nc2ccccc2[N+](=O)[O-])c(C(=O)O)c1`, the values for the IC50 in assay [1] and in assay [2] were 1.11 µM and 3.97 µM, respectively.
For the molecule `Cc1cccc(Nc2ccc(C(=O)O)cc2)c1`, the IC50 came to 1.67 µM in assay [1] and 21.5 µM in assay [2].
The matching figures for `COc1cccc(Nc2ccc(C(=O)O)cc2)c1`: 2.65 µM and 84.4 µM.
In the same order, the values of `COc1ccc(Nc2ccccc2C(=O)O)cc1` are 0.09 µM and 0.7 µM.
In the same order, the values of `CC(=O)c1ccccc1Nc1cccc(C(=O)O)c1` are 0.96 µM and 32.6 µM.
For the molecule `O=C(O)c1ccc(Nc2ccc(Cl)cc2)cc1`, the IC50 in assay [1] stood at 1.05 µM; in assay [2], 20 µM.
The matching figures for `O=C(O)c1cccc(Nc2ccccc2C(=O)O)c1`: 0.98 µM and 4.16 µM.
As to `COc1ccccc1Nc1ccc(C(=O)O)cc1`, the IC50 in assay [1] was 3.39 µM; in assay [2], 29.3 µM.
The matching figures for `Cc1cc(C)cc(Nc2ccc(C(=O)O)cc2)c1`: 0.87 µM and 49.3 µM.
Take `O=C(O)c1ccc(Nc2cccc(C(F)(F)F)c2)cc1`: the IC50 in assay [1] worked out at 0.5 µM; in assay [2], 11.1 µM.
The matching figures for `CC(=O)c1ccc(Nc2ccc(Cl)cc2)c(C(=O)O)c1`: 0.6 µM and 2.23 µM.
In the same order, the values of `CC(=O)c1cccc(Nc2ccc(C(C)=O)cc2C(=O)O)c1` are 0.65 µM and 1.88 µM.
In the case of `O=C(O)c1ccccc1Nc1cccc([N+](=O)[O-])c1`, the IC50 in assay [1] was determined as 0.04 µM; in assay [2] it was 0.51 µM.
The matching figures for `O=C(O)c1ccc(Nc2ccccc2C(=O)O)cc1`: 2.74 µM and 3.26 µM.
The matching figures for `CC(=O)c1ccc(Nc2ccc(C(=O)O)cc2)c(C(=O)O)c1`: 1.55 µM and 18.9 µM.
The matching figures for `COc1ccc(C(=O)O)c(Nc2ccccc2)c1`: 1.66 µM and 1.49 µM.
On to `Cc1cccc(Nc2cccc(C(=O)O)c2)c1`, for which the IC50 in assay [1] was 1.88 µM; in assay [2], 22.9 µM.
In the same order, the values of `O=C(O)c1ccccc1Nc1ccc(Cl)cc1` are 0.07 µM and 0.41 µM.
In the same order, the values of `COc1ccc(C(=O)O)c(Nc2ccc(C(=O)O)cc2)c1` are 0.69 µM and 0.98 µM.
In the same order, the values of `O=C(O)c1ccc(Nc2cccc(C(=O)O)c2)cc1` are 1.64 µM and 19.9 µM.
Regarding `COc1ccc(Nc2cc(OC)ccc2C(=O)O)cc1`, the IC50 amounted to 0.25 µM in assay [1] and 0.91 µM in assay [2].
For the molecule `COc1ccc(C(=O)O)c(Nc2ccccc2OC)c1`, the values for the IC50 in assay [1] and in assay [2] were 1.73 µM and 2.4 µM, respectively.
Turning to `COc1cccc(Nc2ccccc2C(=O)O)c1`, the values for the IC50 in assay [1] and in assay [2] were 0.57 µM and 1.11 µM, respectively.
In the same order, the values of `CC(=O)c1ccc(Nc2cccc(C)c2)c(C(=O)O)c1` are 1.94 µM and 2.84 µM.
